From ChEMBL document CHEMBL3861985, “Discovery of N-(1-(3-(4-phenoxyphenyl)-1,2,4-oxadiazol-5-yl)ethyl)acetamides as novel acetyl-CoA carboxylase 2 (ACC2) inhibitors with peroxisome proliferator-activated receptor α/δ (PPARα/δ) dual agonistic activity” (Bioorg Med Chem, 2016)

What was measured:
[1] = molecular target: T1, Acetyl-CoA carboxylase 2 (Homo sapiens, UniProt O00763); assay: Inhibition of full length recombinant C-terminal His-tagged human ACC2 expressed in baculovirus infected sf9 cells using acetyl-CoA as substrate after 90 mins by ATP consumption assay
Method in brief: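 Recombinant C-terminal His-tagged human ACC2 (50 ng/well) was run in 30 mM HEPES pH 7.5 with 18 mM NaHCO3, 1.0 mg/mL BSA, 0.5 μM ATP, 1 mM DTT, 4 mM MgCl2, 2 mM sodium citrate, 0.5 mM acetyl-CoA and 1% DMSO. Inhibitor ranged 0–100 μM. Enzyme addition started the reaction, then 90 min at 37 °C. Residual ATP was read by luminescence. Triplicates; IC50 from dose–response curves.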
Target sequence in this assay (O00763 whole entry): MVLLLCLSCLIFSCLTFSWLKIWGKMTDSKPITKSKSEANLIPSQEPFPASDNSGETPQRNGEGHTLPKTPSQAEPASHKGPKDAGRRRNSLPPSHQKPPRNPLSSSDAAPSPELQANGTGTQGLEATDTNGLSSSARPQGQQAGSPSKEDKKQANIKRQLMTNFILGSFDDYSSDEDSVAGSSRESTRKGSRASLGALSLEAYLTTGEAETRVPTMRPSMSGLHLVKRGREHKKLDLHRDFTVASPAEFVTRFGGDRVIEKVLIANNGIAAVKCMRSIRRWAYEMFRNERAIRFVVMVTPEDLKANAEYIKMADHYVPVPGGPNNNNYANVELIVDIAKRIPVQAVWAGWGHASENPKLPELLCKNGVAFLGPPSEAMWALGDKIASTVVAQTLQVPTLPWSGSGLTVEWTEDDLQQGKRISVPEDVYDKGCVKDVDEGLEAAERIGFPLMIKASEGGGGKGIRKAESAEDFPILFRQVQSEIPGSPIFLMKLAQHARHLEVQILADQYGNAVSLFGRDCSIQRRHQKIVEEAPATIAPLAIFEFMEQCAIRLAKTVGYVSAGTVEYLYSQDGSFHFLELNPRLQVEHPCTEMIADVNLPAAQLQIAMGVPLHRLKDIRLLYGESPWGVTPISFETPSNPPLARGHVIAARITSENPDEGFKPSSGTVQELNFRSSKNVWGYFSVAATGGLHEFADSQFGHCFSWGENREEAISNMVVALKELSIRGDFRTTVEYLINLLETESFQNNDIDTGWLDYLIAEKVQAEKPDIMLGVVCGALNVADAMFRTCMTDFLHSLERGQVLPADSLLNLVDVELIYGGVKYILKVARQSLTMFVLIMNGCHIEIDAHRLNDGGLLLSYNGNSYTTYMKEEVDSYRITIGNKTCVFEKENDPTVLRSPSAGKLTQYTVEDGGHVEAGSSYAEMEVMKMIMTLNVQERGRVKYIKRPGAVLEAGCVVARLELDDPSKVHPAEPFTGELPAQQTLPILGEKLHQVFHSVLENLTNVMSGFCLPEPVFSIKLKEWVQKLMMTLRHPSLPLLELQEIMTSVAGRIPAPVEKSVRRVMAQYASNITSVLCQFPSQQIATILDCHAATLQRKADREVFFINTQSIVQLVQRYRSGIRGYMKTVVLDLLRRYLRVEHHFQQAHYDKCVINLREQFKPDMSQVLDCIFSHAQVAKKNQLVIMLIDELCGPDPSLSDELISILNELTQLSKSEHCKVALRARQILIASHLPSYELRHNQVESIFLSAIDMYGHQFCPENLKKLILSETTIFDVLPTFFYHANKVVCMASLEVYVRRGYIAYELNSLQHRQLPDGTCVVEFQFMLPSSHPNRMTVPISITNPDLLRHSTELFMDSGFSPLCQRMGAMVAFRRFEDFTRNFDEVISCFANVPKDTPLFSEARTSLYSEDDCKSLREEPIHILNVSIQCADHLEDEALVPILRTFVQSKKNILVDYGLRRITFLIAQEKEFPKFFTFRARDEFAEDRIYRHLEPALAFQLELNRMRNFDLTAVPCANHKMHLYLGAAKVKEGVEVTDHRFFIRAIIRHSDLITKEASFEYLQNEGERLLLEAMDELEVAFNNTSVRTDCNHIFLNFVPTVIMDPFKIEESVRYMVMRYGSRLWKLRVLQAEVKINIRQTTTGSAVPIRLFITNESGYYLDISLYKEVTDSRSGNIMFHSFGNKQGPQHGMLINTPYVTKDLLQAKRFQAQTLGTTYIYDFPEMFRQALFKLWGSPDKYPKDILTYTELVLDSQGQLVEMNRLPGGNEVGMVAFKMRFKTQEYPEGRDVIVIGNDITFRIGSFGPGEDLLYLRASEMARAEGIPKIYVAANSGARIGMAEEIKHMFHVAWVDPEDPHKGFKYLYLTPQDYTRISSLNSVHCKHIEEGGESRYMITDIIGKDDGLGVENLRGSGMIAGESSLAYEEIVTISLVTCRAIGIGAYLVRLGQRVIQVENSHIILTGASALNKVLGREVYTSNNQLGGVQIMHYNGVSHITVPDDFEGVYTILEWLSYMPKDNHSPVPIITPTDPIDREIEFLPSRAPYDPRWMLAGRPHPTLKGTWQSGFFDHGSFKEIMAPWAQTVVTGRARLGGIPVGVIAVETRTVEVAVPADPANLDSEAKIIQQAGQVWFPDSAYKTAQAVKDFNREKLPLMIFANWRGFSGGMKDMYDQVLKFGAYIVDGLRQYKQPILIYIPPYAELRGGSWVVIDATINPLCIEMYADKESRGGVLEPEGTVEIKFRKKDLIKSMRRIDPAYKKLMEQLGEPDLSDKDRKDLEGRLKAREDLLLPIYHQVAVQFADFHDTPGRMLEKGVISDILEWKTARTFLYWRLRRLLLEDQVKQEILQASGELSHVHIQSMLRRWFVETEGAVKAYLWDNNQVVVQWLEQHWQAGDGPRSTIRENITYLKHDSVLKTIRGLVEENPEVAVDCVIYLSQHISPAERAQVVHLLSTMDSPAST

[2] = molecular target: T1, Acetyl-CoA carboxylase 2; assay: Inhibition of full length recombinant C-terminal His-tagged human ACC2 expressed in baculovirus infected sf9 cells at 30 uM using acetyl-CoA as substrate after 90 mins by ATP consumption assay relative to N-(4-(4-(4-isopropoxyphenoxy)phenyl)but-3-yn-2-yl)acetamide
Method in brief: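 ATP-consumption assay with His-tagged human ACC2 (50 ng/well), 0.5 mM acetyl-CoA, 0.5 μM ATP and bicarbonate/citrate/Mg2+ in HEPES pH 7.5, run 90 min at 37 °C. Residual ATP was measured. Inhibition at 30 μM is expressed as a percentage of the maximum inhibition reached by the reference ACC inhibitor (set to 100%).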
Target sequence in this assay (O00763 whole entry, looked up): as the sequence (O00763 whole entry) above

[3] = molecular target: T2, Peroxisome proliferator-activated receptor alpha (Homo sapiens, UniProt Q07869); assay: Agonist activity at GAL4-tagged human PPARalpha ligand binding domain chimeric receptor expressed in HEK293 cells after 24 hrs by luciferase reporter gene assay; assay type: cell-based
T2 sequence (Q07869 whole entry): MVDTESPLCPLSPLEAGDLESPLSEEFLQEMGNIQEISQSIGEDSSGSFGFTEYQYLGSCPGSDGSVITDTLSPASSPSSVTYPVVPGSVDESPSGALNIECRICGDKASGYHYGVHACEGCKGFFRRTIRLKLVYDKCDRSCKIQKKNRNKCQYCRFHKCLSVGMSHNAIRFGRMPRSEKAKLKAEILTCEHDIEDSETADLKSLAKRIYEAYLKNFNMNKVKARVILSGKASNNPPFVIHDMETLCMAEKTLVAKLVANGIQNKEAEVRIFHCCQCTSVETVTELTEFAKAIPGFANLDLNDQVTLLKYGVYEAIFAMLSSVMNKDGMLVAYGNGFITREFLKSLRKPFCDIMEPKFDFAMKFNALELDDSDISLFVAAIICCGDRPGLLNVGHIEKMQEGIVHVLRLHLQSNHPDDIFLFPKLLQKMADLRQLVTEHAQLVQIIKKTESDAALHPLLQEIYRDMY
Method in brief: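 HEK293 cells seeded at 20% confluence the day before. They were co-transfected by calcium phosphate with a CMX-GAL4N-hPPARα, γ or δ LBD plasmid (30 ng), TK-MH100x4-Luc reporter (100 ng) and CMX-β-galactosidase (10 ng). After 24 h, compound was added for 24 h (final 0.5% DMSO). Luciferase was read and normalized to β-galactosidase (2-nitrophenyl-β-D-galactopyranoside, A405). Triplicates; EC50 taken from dose–response curves.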

[4] = molecular target: T3, Peroxisome proliferator-activated receptor delta (Homo sapiens, UniProt Q03181); assay: Agonist activity at GAL4-tagged human PPARdelta ligand binding domain chimeric receptor expressed in HEK293 cells after 24 hrs by luciferase reporter gene assay; assay type: cell-based
T3 sequence (Q03181 whole entry): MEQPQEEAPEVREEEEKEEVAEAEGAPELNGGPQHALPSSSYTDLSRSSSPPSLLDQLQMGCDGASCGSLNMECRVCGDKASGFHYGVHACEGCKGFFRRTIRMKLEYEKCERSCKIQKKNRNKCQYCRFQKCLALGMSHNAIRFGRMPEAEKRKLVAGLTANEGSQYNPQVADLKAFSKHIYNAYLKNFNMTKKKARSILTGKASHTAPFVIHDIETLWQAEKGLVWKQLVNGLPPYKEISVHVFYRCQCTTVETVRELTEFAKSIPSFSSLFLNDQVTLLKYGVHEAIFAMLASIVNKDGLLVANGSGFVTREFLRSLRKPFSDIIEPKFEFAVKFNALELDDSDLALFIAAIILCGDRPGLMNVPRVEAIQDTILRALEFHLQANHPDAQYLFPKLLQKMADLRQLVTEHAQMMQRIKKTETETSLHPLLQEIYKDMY

[5] = molecular target: T4, Peroxisome proliferator-activated receptor alpha (Homo sapiens) (UniProt Q07869); assay: Agonist activity at GAL4-tagged human PPARalpha ligand binding domain chimeric receptor expressed in HEK293 cells after 24 hrs by luciferase reporter gene assay relative to GW7647; assay type: cell-based
T4 sequence (whole entry): T2 sequence (Q07869 whole entry)

[6] = molecular target: T5, Peroxisome proliferator-activated receptor delta (Homo sapiens) (UniProt Q03181); assay: Agonist activity at GAL4-tagged human PPARdelta ligand binding domain chimeric receptor expressed in HEK293 cells after 24 hrs by luciferase reporter gene assay relative to GW501516; assay type: cell-based
T5 sequence (whole entry): T3 sequence (Q03181 whole entry)

Row | IC50 [1] | Imax [2] | EC50 [3] | EC50 [4] | Emax [5] | Emax [6] | Compound
1 | 11 nM |  |  |  |  |  | CC(=O)NC(C)C#Cc1ccc(Oc2ccc(OC(C)C)cc2)cc1 (configuration not stated)
2 |  | 17% | 210 nM | 390 nM |  |  | COc1ccc(Oc2ccc(-c3noc(C(C)NC(C)=O)n3)cc2)cc1 (configuration not stated)
3 |  | 3% |  |  |  |  | CC(=O)NCc1nc(-c2ccc(Oc3ccc(O)cc3)cc2)no1
4 | 1100 nM | 83% |  |  |  |  | CC(=O)NCc1nc(-c2ccc(Oc3ccc(OC(C)C)cc3)cc2)no1
5 |  | 37% |  |  |  |  | CC(=O)N[C@H](C)c1nc(-c2ccc(Oc3ccccc3)cc2)no1
6 | 260 nM | 93% |  |  |  |  | CCCCCCOc1ccc(Oc2ccc(-c3noc(C(C)NC(C)=O)n3)cc2)cc1 (configuration not stated)
7 | 48 nM | 76% |  |  |  |  | CC(=O)NC(C)c1nc(-c2ccc(Oc3ccc(Oc4ccccc4)cc3)cc2)no1 (racemic)
8 | 100 nM | 74% |  |  |  |  | CC(=O)NC(C)c1nc(-c2ccc(Oc3ccc(OC(C)C)cc3)cc2)no1 (configuration not stated)

Further lines, the compound ahead of its results:

Row | Compound | IC50 [1] | Imax [2] | EC50 [3] | EC50 [4] | Emax [5] | Emax [6]
9 | CCOc1ccc(Oc2ccc(-c3noc(C(C)NC(C)=O)n3)cc2)cc1 (configuration not stated) | 420 nM | 35% | 330 nM | 370 nM |  | 
10 | CC(=O)N[C@H](C)c1nc(-c2ccc(Oc3ccc(Oc4ccccc4)cc3)cc2)no1 | 7500 nM | 67% |  |  |  | 
11 | CC(=O)NC(C)c1nc(-c2ccc(Oc3ccccc3)cc2)no1 (racemic) | 290 nM | 45% | 320 nM | 320 nM |  | 
12 | CC(=O)N[C@@H](C)c1nc(-c2ccc(Oc3ccccc3)cc2)no1 | 220 nM | 65% | 150 nM | 290 nM |  | 
13 | CCCOc1ccc(Oc2ccc(-c3noc(C(C)NC(C)=O)n3)cc2)cc1 (configuration not stated) | 610 nM | 88% |  |  |  | 
14 | CC(=O)NC(C)c1nc(-c2ccc(Oc3ccc(O)cc3)cc2)no1 (configuration not stated) |  | 24% | 1000 nM | 1000 nM | 13 to 33% | 2 to 9%
15 | CC(=O)N[C@@H](C)c1nc(-c2ccc(Oc3ccc(Oc4ccccc4)cc3)cc2)no1 | 16 nM | 86% |  |  |  | 
